Molecules are shown by their SMILES. pIC50: −log10 of the molar value. Where only a bound is given, the exact number is not on record here.

For data set [1], the target named is T1, Lysyl oxidase homolog 2 (Homo sapiens, UniProt Q9Y4K0).
T1 sequence (Q9Y4K0 whole entry): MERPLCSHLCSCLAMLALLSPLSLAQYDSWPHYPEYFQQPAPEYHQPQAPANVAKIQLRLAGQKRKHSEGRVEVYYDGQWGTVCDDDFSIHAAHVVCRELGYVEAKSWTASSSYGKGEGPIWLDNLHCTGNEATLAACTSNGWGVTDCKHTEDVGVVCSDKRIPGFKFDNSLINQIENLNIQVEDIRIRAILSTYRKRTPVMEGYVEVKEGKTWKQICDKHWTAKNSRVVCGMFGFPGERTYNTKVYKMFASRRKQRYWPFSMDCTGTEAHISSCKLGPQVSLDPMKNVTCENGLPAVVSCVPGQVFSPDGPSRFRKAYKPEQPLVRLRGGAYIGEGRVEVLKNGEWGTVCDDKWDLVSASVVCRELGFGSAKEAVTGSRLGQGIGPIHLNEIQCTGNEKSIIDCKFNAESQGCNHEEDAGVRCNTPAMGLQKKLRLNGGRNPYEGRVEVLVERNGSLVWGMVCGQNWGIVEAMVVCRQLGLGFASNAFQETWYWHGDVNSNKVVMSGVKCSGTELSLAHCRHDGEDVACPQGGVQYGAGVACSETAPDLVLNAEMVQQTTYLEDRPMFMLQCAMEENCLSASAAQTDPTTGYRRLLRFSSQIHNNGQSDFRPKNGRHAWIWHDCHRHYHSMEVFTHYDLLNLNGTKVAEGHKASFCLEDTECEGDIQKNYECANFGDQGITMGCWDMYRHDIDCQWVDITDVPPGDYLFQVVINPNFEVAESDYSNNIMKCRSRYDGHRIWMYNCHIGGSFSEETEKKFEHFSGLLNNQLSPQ
Briefly: Inhibition of full length recombinant human LOXL2 expressed in CHO cells assessed as reduction in H2O2 production using DAP as substrate preincubated for 2 hrs followed by substrate addition measured every 2 minutes for 50 minutes by Amplex red dye based fluorescence assay.

The target in data set [2] is T2, Lysyl oxidase homolog 2 (Rattus norvegicus, UniProt B5DF27).
T2 sequence (B5DF27 whole entry): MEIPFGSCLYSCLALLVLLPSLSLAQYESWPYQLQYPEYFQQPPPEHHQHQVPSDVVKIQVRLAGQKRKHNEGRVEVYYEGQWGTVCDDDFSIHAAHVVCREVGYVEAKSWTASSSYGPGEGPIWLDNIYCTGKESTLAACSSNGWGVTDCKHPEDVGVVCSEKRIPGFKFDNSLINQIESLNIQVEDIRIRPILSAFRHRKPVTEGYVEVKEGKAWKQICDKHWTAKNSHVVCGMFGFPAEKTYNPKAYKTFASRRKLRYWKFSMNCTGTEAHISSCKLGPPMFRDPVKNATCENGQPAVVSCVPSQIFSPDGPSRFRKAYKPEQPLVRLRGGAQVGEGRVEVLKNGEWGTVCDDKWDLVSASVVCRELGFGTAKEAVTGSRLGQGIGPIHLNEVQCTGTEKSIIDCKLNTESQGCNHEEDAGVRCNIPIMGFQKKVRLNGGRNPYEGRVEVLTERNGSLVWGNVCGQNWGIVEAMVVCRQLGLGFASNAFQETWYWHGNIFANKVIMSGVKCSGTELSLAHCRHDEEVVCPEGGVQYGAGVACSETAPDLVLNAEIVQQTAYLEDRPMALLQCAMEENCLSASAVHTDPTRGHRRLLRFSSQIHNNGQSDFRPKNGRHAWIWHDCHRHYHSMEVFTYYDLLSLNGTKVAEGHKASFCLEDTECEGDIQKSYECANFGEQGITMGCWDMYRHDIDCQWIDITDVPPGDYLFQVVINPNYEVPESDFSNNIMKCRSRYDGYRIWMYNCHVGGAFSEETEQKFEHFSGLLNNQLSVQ
As to the kind of experiment: Inhibition of full length recombinant rat LOXL2 expressed in CHO cells assessed as reduction in H2O2 production using DAP as substrate preincubated for 2 hrs followed by substrate addition measured every 2 minutes for 50 minutes in presence of BSA by Amplex red dye based fluorescence assay. The procedure, abridged:
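Rodent LOXL2 is tested under the same conditions as the BSA-supplemented assay: conditioned media plus BSA, with DAP as substrate and Amplex Red detection of H2O2. Species are mouse and rat. IC50 is the geometric mean x/÷ geometric standard deviation from 3 determinations.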

Data set [3] has as its target T3, Amine oxidase [flavin-containing] A (Homo sapiens, UniProt P21397).
T3 sequence (P21397 whole entry): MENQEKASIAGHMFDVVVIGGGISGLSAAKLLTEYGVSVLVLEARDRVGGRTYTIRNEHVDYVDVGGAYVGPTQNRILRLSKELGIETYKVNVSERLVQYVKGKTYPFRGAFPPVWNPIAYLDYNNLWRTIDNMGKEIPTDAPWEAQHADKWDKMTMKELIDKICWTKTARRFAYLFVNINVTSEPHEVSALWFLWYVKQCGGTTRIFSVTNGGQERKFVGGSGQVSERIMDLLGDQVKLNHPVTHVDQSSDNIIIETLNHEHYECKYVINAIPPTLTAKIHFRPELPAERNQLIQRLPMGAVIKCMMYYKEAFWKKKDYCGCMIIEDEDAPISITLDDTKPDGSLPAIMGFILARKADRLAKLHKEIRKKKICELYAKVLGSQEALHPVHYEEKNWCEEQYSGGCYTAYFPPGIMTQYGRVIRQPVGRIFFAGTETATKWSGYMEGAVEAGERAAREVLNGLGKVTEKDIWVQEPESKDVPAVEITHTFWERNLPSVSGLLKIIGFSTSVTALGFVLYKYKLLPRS
As to the kind of experiment: Inhibition of recombinant human MAO-A at 30 uM using tyramine as substrate preincubated for 2 hrs followed by substrate addition measured every 30 secs for 10 minutes by Amplex red dye based fluorescence assay.

In a further data set the target is Cytochrome P450 2C9 (Homo sapiens, UniProt P11712). Briefly: Inhibition of CYP2C9 (unknown origin). The data set is classed as ADME.
Cytochrome P450 2C9, sequence (P11712 whole entry): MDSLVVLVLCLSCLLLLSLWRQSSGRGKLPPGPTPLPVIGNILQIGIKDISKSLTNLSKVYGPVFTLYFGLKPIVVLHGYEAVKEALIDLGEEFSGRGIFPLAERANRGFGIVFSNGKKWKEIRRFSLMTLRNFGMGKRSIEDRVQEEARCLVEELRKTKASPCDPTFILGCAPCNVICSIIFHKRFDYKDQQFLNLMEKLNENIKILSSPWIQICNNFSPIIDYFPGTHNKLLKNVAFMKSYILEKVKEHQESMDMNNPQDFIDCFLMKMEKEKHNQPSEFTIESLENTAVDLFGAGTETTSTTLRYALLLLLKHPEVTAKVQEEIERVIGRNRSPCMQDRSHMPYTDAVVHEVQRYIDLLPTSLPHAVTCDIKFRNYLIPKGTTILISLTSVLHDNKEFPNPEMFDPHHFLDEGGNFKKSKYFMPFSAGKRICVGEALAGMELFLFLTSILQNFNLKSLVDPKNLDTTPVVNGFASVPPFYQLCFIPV

With `NCc1ccnc(Cl)c1`, the pIC50 (usually the negative decadic logarithm of the IC50, by convention in mol/L) at Lysyl oxidase homolog 2 [1] was 6.90; on Lysyl oxidase homolog 2 [2], 6.87; against Cytochrome P450 2C9, below 4.52. The “inhibition (INH)” value in data set [3] is given as “Not Active”.

The values above are taken from ChEMBL document CHEMBL3994667, “Small Molecule Lysyl Oxidase-like 2 (LOXL2) Inhibitors: The Identification of an Inhibitor Selective for LOXL2 over LOX” (ACS Med Chem Lett, 2017).
